Test results published in ChEMBL document CHEMBL6078712, “Triterpenoid phthalimides as selective anti-cancer agents targeting mitochondrial apoptosis” (Eur J Med Chem, 2025).
Active and inactive are the calls of the source. The calls are words filed in the database; no cut-off is given here.

Experiments:
[1] = Stability in human plasma assessed as compound remaining at 2 uM incubated for 120 mins by RF-MS analysis; type: ADME, cell-free; conditions: read-out: Stability
Outline: (§1)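 Human plasma stability, plasma protein binding and liver microsome stability, each run in triplicate. Error deviations below 10 %.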

CCRF-CEM [2] = test: Induction of cell cycle arrest in human CCRF-CEM cells assessed as downregulation of Cyclin A expression at 5 times IC50 incubated for 24 hrs by Western blotting analysis; type: functional, cell-based
Outline: (§2)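 30 µg protein per lane on SDS-PAGE, transferred to nitrocellulose, blocked in 5 % BSA/TBS-Tween. Primary antibodies overnight at 4 °C (Akt, P-Akt Ser473, STAT-3, caspase-3, PARP, cyclin D, cyclin A, Bcl-xL, Bak, Bid, Bim), then HRP secondary and ECL detection. GAPDH as loading control.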

CCRF-CEM [3] = test: Inhibition of RNA synthesis in human CCRF-CEM cells at 5 times IC50 incubated for 24 hrs by BrU incorporation based flow cytometry; type: functional
Outline: (§3)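 Fixed in 1 % paraformaldehyde/0.05 % NP-40 (15 min at room temperature, then 4 °C overnight). Stained with cross-reacting anti-BrdU plus FITC secondary (45 min each), then PI/RNase A. Flow cytometry; % BrU-positive cells.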

[4] = Cytotoxicity against human K562-Tax cells assessed as inhibition of cell growth incubated for 72 hrs by MTS assay; type: functional, cell-based
Outline: (§4)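 MTS assay on eight human cancer lines and two non-tumour fibroblast lines. IC50 is the concentration that inhibits cell growth by 50 %. SD typically up to 15 % of the mean.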

CCRF-CEM [5] = test: Induction of apoptosis in human CCRF-CEM cells assessed as early apoptotic cells at 1 times IC50 incubated for 24 hrs by Annexin V-FITC and PI staining based flow cytometric analysis (reference value: 2.1 %); type: functional
Outline: (§5)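 Washed in Ca2+-containing binding buffer, then stained 15 min at room temperature in the dark with Annexin V-FITC and propidium iodide (PI at half the kit-recommended level). Read at once by flow cytometry with a 488 nm laser, ≥10,000 cells. Debris excluded; quadrants viable, early apoptotic, late apoptotic/necrotic, necrotic. Three independent experiments.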

CCRF-CEM [6] = test: Induction of apoptosis in human CCRF-CEM cells assessed as viable cells at 1 times IC50 incubated for 24 hrs by Annexin V-FITC and PI staining based flow cytometric analysis (reference value: 97.4 %); type: functional; outline: as §5
CCRF-CEM [7] = test: Induction of apoptosis in human CCRF-CEM cells assessed as necrotic cells at 1 times IC50 incubated for 24 hrs by Annexin V-FITC and PI staining based flow cytometric analysis (reference value: 0.4 %); type: functional; outline: as §5
A549 = test: Cytotoxicity against human A549 cells assessed as inhibition of cell growth incubated for 72 hrs by MTS assay; type: functional, cell-based; conditions: A549, 72 h; outline: as §4
CCRF-CEM [8] = test: Inhibition of DNA synthesis in human CCRF-CEM cells at 5 times IC50 incubated for 24 hrs by BrdU incorporation based flow cytometry; type: functional
Outline: (§6)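 Fixed in ice-cold 70 % ethanol, DNA denatured in 2 M HCl for 30 min, neutralised with borax. Stained with anti-BrdU plus FITC secondary, then PI/RNase A for 1 h. Flow cytometry; % BrdU-positive cells.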

[9] = Plasma protein binding in human assessed as fraction bound at 10 uM incubated for 4 hrs by rapid equilibrium dialysis based RF-MS analysis; type: ADME, cell-free; conditions: read-out: PPB (converted); outline: as §1
CCRF-CEM [10] = test: Induction of apoptosis in human CCRF-CEM cells assessed as late apoptotic cells at 5 times IC50 incubated for 24 hrs by Annexin V-FITC and PI staining based flow cytometric analysis (reference value: 0.4 %); type: functional; outline: as §5
Mitochondrial membrane [11] = test: Induction of mitochondrial membrane potential depolarization in human CCRF-CEM cells assessed as fold increase in fluorescence intensity incubated for 24 hrs by JC-1 staining based flow cytometry; type: cell membranes
[12] = Cytotoxicity against human MRC5 cells assessed as inhibition of cell growth incubated for 72 hrs by MTS assay; type: toxicity, cell-based; outline: as §4
CCRF-CEM [13] = test: Induction of cell cycle arrest in human CCRF-CEM cells assessed as downregulation of total AKT expression at 5 times IC50 incubated for 24 hrs by Western blotting analysis; type: functional, cell-based; outline: as §2
CCRF-CEM [14] = test: Induction of apoptosis in human CCRF-CEM cells assessed as upregulation of BID expression at 1 to 5 times IC50 incubated for 24 hrs by Western blotting analysis; type: functional, cell-based; outline: as §2
CEM-DNR = test: Cytotoxicity against human CEM-DNR cells assessed as inhibition of cell growth incubated for 72 hrs by MTS assay; type: functional, cell-based; outline: as §4
CCRF-CEM [15] = test: Cytotoxicity against human CCRF-CEM cells assessed as inhibition of cell growth incubated for 72 hrs by MTS assay; type: functional, cell-based; outline: as §4
[16] = Stability in human plasma assessed as compound remaining at 2 uM incubated for 30 mins by RF-MS analysis; type: ADME, cell-free; conditions: read-out: Stability; outline: as §1
CCRF-CEM [17] = test: Induction of cell cycle arrest in human CCRF-CEM cells assessed as increase in accumulation of G0/G1 phase at 5 times IC50 incubated for 24 hrs by RNase/PI staining based flow cytometry; type: functional
Outline: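 Propidium iodide staining and flow cytometry with a 488 nm laser, ≥10,000 intact cells. Phase proportions compared with untreated cells; SEM of three independent experiments.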

CCRF-CEM [18] = test: Induction of apoptosis in human CCRF-CEM cells assessed as viable cells at 5 times IC50 incubated for 24 hrs by Annexin V-FITC and PI staining based flow cytometric analysis (reference value: 97.4 %); type: functional; outline: as §5
HCT 116 TP53(-/-) = test: Cytotoxicity against human HCT116-p53-null cells assessed as inhibition of cell growth incubated for 72 hrs by MTS assay; type: functional, cell-based; outline: as §4
CCRF-CEM [19] = test: Inhibition of DNA synthesis in human CCRF-CEM cells at 1 times IC50 incubated for 24 hrs by BrdU incorporation based flow cytometry; type: functional; outline: as §6
[20] = Stability in human plasma assessed as compound remaining at 2 uM incubated for 15 mins by RF-MS analysis; type: ADME, cell-free; conditions: read-out: Stability; outline: as §1
CCRF-CEM [21] = test: Induction of cell cycle arrest in human CCRF-CEM cells assessed as downregulation of total STAT3 expression at 5 times IC50 incubated for 24 hrs by Western blotting analysis; type: functional, cell-based; outline: as §2
K562 = test: Cytotoxicity against human K562 cells assessed as inhibition of cell growth incubated for 72 hrs by MTS assay; type: functional, cell-based; conditions: K562, 72 h; outline: as §4
[22] = Stability in human plasma assessed as compound remaining at 2 uM incubated for 60 mins by RF-MS analysis; type: ADME, cell-free; conditions: read-out: Stability; outline: as §1
CCRF-CEM [23] = test: Induction of apoptosis in human CCRF-CEM cells assessed as early apoptotic cells at 5 times IC50 incubated for 24 hrs by Annexin V-FITC and PI staining based flow cytometric analysis (reference value: 2.1 %); type: functional; outline: as §5
[24] = Metabolic stability in human liver microsomes assessed as parent compound remaining at 2 uM incubated for 60 mins in presence of NADPH by RF-MS analysis; type: ADME, Microsome; conditions: read-out: Stability; outline: as §1
CCRF-CEM [25] = test: Induction of cell cycle arrest in human CCRF-CEM cells assessed as downregulation of Cyclin D expression at 5 times IC50 incubated for 24 hrs by Western blotting analysis; type: functional, cell-based; outline: as §2
Mitochondrial membrane [26] = test: Induction of mitochondrial membrane potential depolarization in human CCRF-CEM cells assessed as fold increase in fluorescence intensity at 5 times IC50 incubated for 24 hrs by JC-1 staining based flow cytometry; type: cell membranes
CCRF-CEM [27] = test: Induction of apoptosis in human CCRF-CEM cells assessed as downregulation of BCL-XL expression at 5 times IC50 incubated for 24 hrs by Western blotting analysis; type: functional, cell-based; outline: as §2
[28] = Metabolic stability in human liver microsomes assessed as parent compound remaining at 2 uM incubated for 30 mins in presence of NADPH by RF-MS analysis; type: ADME, Microsome; conditions: read-out: Stability; outline: as §1
U2OS = test: Cytotoxicity against human U2OS cells assessed as inhibition of cell growth incubated for 72 hrs by MTS assay; type: functional, cell-based; outline: as §4
CCRF-CEM [29] = test: Induction of apoptosis in human CCRF-CEM cells assessed as downregulation of caspase-3 expression at 5 times IC50 incubated for 24 hrs by Western blotting analysis; type: functional, cell-based; outline: as §2
CCRF-CEM [30] = test: Induction of apoptosis in human CCRF-CEM cells assessed as necrotic cells at 5 times IC50 incubated for 24 hrs by Annexin V-FITC and PI staining based flow cytometric analysis (reference value: 0.4 %); type: functional; outline: as §5
CCRF-CEM [31] = test: Inhibition of RNA synthesis in human CCRF-CEM cells at 1 times IC50 incubated for 24 hrs by BrU incorporation based flow cytometry; type: functional; outline: as §3
[32] = Cytotoxicity against human BJ cells assessed as inhibition of cell growth incubated for 72 hrs by MTS assay; type: toxicity, cell-based; outline: as §4
[33] = Metabolic stability in human liver microsomes assessed as parent compound remaining at 2 uM incubated for 15 mins in presence of NADPH by RF-MS analysis; type: ADME, Microsome; conditions: read-out: Stability; outline: as §1
CCRF-CEM [34] = test: Induction of apoptosis in human CCRF-CEM cells assessed as upregulation of BIM expression at 1 to 5 times IC50 incubated for 24 hrs by Western blotting analysis; type: functional, cell-based; outline: as §2
HCT-116 = test: Cytotoxicity against human HCT-116 cells assessed as inhibition of cell growth incubated for 72 hrs by MTS assay; type: functional, cell-based; conditions: HCT-116, 72 h; outline: as §4
CCRF-CEM [35] = test: Induction of apoptosis in human CCRF-CEM cells assessed as late apoptotic cells at 1 times IC50 incubated for 24 hrs by Annexin V-FITC and PI staining based flow cytometric analysis (reference value: 0.4 %); type: functional; outline: as §5

CC1(C)[C@@H](O)CC[C@]2(C)[C@H]3CC[C@@H]4[C@H]5[C@H](c6cc7c(c(-c8ccccc8)c6)C(=O)N(c6ccc(N)cc6)C7=O)CC[C@]5(C(=O)O)CC[C@@]4(C)[C@]3(C)CC[C@@H]12
remaining at 2 h, 2 µM [1]: 89% | Activity (CCRF-CEM [2]): Active | inhibition (INH) (CCRF-CEM [3]): 45.4% | IC50 [4]: 4.34 µM | Activity (CCRF-CEM [5]): 4.8% | Activity (CCRF-CEM [6]): 92.4% | Activity (CCRF-CEM [7]): 0% | IC50 (A549): 21 µM | inhibition (INH) (CCRF-CEM [8]): 13.6% | fraction unbound at 4 h, 10 µM [9]: 0.37 | Activity (CCRF-CEM [10]): 4.7% | Activity (Mitochondrial membrane [11]): Dose-dependent-effect | IC50 at 72 h [12]: 19.4 µM | Activity (CCRF-CEM [13]): Active; Slight Activity Observed | Activity (CCRF-CEM [14]): Active | IC50 (CEM-DNR): 6.29 µM | IC50 (CCRF-CEM [15]): 4.09 µM | remaining at 0.5 h, 2 µM [16]: 92% | Activity (CCRF-CEM [17]): Active | Activity (CCRF-CEM [18]): 87.5% | IC50 (HCT 116 TP53(-/-)): 17.1 µM | inhibition (INH) (CCRF-CEM [19]): 30% | remaining at 0.25 h, 2 µM [20]: 106% | Activity (CCRF-CEM [21]): Active | IC50 (K562): 20.9 µM | remaining at 1 h, 2 µM [22]: 93% | Activity (CCRF-CEM [23]): 7.8% | remaining at 1 h, 2 µM [24]: 97% | Activity (CCRF-CEM [25]): Active | fold change (FC) (Mitochondrial membrane [26]): > 20 | Activity (CCRF-CEM [27]): Active | remaining at 0.5 h, 2 µM [28]: 102% | IC50 (U2OS): 15.6 µM | Activity (CCRF-CEM [29]): Active | Activity (CCRF-CEM [30]): 0% | inhibition (INH) (CCRF-CEM [31]): 24% | IC50 at 72 h [32]: 40.6 µM | remaining at 0.25 h, 2 µM [33]: 100% | Activity (CCRF-CEM [34]): Active | IC50 (HCT-116): 12 µM | Activity (CCRF-CEM [35]): 2.8%
